Results published in ChEMBL document CHEMBL1142097, “EthA, a common activator of thiocarbamide-containing drugs acting on different mycobacterial targets” (Antimicrob Agents Chemother, 2007).
≈ marks a conversion by molar mass, not a printed value.

What was measured:
[1] = tested on: Mycobacterium tuberculosis variant bovis BCG; test: Antimycobacterial activity against Mycobacterium bovis BCG Pasteur with pMV261 vector; type: functional
Method in brief: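 Agar MIC on Middlebrook 7H9 or 7H11 with OADC (ADC substituted for isoxyl-type drugs) plus graded drug levels; serial 10-fold dilutions of actively growing culture plated, incubated 37°C for 10–14 days; MIC = lowest concentration blocking 99% of growth. Recombinant Pasteur strains selected with 25 μg/ml kanamycin; ethR::hyg mutant carries a hygromycin-marked transposon in ethR.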

[2] = Drug metabolizing activity of Mycobacterium bovis BCG recombinant ethA expressed in Escherichia coli; type: ADME; details: mycobacterium tuberculosis variant bovis bcg
Method in brief: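 N-terminal His6-tagged EthA expressed in E. coli (1 mM IPTG, 22°C, 24 h), Ni2+ affinity-purified with bound FAD. Drug incubated at 37°C for 1 h in 50 mM Tris-HCl pH 7.4, 100 mM KCl, 200 μg/ml BSA, 4 mM NADPH, 8 μg EthA.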

| Compound | MIC [1] [µg/mL] | Activity [2] [µmol/min/mg] |
| --- | --- | --- |
| COc1ccc(/C(C)=N/NC(N)=S)cc1 | 0.25 (≈ 1.12 µM) | – |
| CC(C)CCSc1ccc(NC(=S)Nc2ccc(SCCC(C)C)cc2)cc1 | 40 (≈ 92.4 µM) | 7.37 |
| CC(=O)Nc1ccc(/C=N/NC(N)=S)cc1 [AMITHIOZONE] | 0.5 (≈ 2.12 µM) | – |
| CCc1cc(C(N)=S)ccn1 [ETHIONAMIDE] | 2 (≈ 12 µM) | – |
| NC(=S)N/N=C/c1cccnc1 [NICOTHIAZONE] | 10 (≈ 55.5 µM) | – |
| CC(C)CCOc1ccc(NC(=S)Nc2ccc(OCCC(C)C)cc2)cc1 [TIOCARLIDE] | 0.25 (≈ 0.624 µM) | 7.56 |
